Experimental data: ChEMBL document CHEMBL4715754, “Slowing down fat digestion and absorption by an oxadiazolone inhibitor targeting selectively gastric lipolysis” (2016)

Columns and labels:
[1] = molecular target: T1, Gastric triacylglycerol lipase (Canis lupus familiaris) (UniProt P80035); assay: Inhibition of recombinant dog gastric lipase assessed as residual activity by measuring half-inactivation time at 20:1 molar excess compound concentration preincubated for 1 hr at 25 degreeC
T1 sequence (whole entry): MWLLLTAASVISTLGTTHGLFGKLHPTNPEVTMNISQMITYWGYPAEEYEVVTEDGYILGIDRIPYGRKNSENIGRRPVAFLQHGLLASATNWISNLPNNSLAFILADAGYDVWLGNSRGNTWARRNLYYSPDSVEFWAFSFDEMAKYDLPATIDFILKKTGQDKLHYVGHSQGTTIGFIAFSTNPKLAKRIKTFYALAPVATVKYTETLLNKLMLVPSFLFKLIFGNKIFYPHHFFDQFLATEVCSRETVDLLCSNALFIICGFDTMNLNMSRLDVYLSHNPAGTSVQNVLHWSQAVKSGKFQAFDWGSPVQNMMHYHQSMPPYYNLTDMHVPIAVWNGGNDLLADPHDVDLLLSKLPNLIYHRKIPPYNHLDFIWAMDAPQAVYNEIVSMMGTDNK
In short: (§1)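 Enzyme pre-incubated with inhibitor (DMSO stock) at fixed molar excess for 1 h at 25 °C without substrate: hCEH x_I=4 (1 mM NaTDC assay), RLL and DGL x_I=20 with 4 mM NaTDC, GPLRP2 x_I=2 with 2 mM NaTDC. Residual activity sampled at intervals by pH-stat on tributyrin emulsion at 37 °C; t1/2 taken at 50% residual activity. DMSO-only controls; at least triplicate.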

[2] = molecular target: T2, Pancreatic lipase-related protein 2 (Cavia porcellus) (UniProt P81139); assay: Inhibition of recombinant guinea pig PL-RP2 expressed in Aspergillus oryzae assessed as residual activity by measuring half-inactivation time at 2:1 molar excess compound concentration preincubated for 1 hr at 25 degreeC; in short: as §1
T2 sequence (whole entry): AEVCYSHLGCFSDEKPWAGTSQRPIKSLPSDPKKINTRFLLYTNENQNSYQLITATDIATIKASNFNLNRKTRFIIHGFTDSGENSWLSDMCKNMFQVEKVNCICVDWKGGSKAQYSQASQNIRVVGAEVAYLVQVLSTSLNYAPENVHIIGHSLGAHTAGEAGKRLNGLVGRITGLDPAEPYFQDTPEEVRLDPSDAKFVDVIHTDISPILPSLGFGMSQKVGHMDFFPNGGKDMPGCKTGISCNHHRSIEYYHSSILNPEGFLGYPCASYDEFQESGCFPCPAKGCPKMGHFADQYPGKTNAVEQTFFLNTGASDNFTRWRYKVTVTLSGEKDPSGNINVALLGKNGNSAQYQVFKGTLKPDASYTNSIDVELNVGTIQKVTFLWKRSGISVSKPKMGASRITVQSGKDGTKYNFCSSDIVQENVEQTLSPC

[3] = molecular target: T1, Gastric triacylglycerol lipase (Canis lupus familiaris); assay: Inhibition of recombinant dog gastric lipase preincubated for 1 hr at 25 degreeC
[4] = molecular target: T3, Pancreatic triacylglycerol lipase (Sus scrofa) (UniProt P00591); assay: Inhibition of porcine pancreatic lipase at 400:1 molar excess compound concentration preincubated for 30 mins at 25 degreeC relative to control
T3 sequence (whole entry): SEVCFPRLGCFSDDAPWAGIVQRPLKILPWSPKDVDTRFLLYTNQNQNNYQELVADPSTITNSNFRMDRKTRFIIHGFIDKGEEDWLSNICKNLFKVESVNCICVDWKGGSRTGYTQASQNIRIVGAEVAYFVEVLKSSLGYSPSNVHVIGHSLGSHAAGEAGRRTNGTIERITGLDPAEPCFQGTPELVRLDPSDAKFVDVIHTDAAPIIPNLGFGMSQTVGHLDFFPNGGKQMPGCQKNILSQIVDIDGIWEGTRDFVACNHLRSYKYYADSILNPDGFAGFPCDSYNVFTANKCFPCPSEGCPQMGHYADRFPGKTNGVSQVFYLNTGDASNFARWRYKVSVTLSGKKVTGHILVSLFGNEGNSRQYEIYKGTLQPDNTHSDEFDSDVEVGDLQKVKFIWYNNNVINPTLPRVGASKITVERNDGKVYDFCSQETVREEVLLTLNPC
In short: (§2)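 Pancreatic lipase from human pancreatic juice (54 µg/mL HPL stock) or porcine pancreatic extract (32 µg/mL PPL stock) was held in 10 mM MES pH 7.0, 150 mM NaCl. It was pre-incubated with inhibitor from DMSO stock for 30 min at 25 °C with 4 mM NaTDC at varied molar excess. Residual activity was read by pH-stat on tributyrin at 37 °C, pH 8.0, with 2 mM CaCl₂ and 4 mM NaTDC. x_I50 was taken from residual activity; DMSO-only controls were run.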

[5] = molecular target: T2, Pancreatic lipase-related protein 2 (Cavia porcellus); assay: Inhibition of recombinant guinea pig PL-RP2 expressed in Aspergillus oryzae preincubated for 1 hr at 25 degreeC
[6] = molecular target: T4, Pancreatic triacylglycerol lipase (Homo sapiens) (UniProt P16233); assay: Inhibition of human pancreatic lipase preincubated for 30 mins at 25 degreeC; in short: as §2
T4 sequence (whole entry): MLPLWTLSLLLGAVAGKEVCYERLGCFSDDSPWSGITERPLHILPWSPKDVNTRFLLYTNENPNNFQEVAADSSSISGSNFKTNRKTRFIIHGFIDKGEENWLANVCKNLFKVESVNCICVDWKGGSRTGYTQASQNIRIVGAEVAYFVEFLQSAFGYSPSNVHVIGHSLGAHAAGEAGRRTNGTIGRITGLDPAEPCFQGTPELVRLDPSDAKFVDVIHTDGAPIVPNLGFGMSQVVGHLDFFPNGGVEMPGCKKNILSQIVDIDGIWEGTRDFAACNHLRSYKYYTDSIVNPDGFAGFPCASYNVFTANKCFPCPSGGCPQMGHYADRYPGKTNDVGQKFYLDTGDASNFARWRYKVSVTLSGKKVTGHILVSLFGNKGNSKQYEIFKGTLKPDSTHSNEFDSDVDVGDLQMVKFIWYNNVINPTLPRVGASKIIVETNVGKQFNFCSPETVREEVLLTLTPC

Rattus norvegicus [7] = assay: Inhibition of lipolysis in mesenteric lymph duct-cannulated Wistar rat model assessed as initial velocity of fatty acid output at 5.3 mg/kg supplemented with olive oil emulsion and measured after 24 hrs (reference value: 12.3 +/- 0.46 mg/ml/h); format: functional
Rattus norvegicus [8] = assay: Inhibition of lipolysis in mesenteric lymph duct-cannulated Wistar rat model assessed as decrease in intestinal lipid absorption at 5.3 mg/kg supplemented with olive oil emulsion and measured after 6 hrs relative to control; format: functional; design: scale not given: the % may be the effect or the level left
In short: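 Male Wistar rats (8 weeks, 300-350 g), fat-free diet 24 h, mesenteric lymph duct cannulated under ketamine/xylazine. Given 0.8 mL olive oil emulsion (530 mg fatty acids) premixed with inhibitor at 5.3 mg/kg by mouth, then 0.5 mL water. Lymph collected over 24 h; total fatty acids by GC-FID of methyl esters. 7 rats per group; one-way ANOVA with Fisher's test.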

[9] = molecular target: T4, Pancreatic triacylglycerol lipase (Homo sapiens); assay: Inhibition of human pancreatic lipase at 400:1 molar excess compound concentration preincubated for 30 mins at 25 degreeC relative to control; in short: as §2
Homo sapiens = organism: Homo sapiens; assay: Inhibition of human pancreatic carboxylesterase assessed as residual activity by measuring half-inactivation time at 4:1 molar excess compound concentration preincubated for 1 hr at 25 degreeC; in short: as §1
[10] = molecular target: T3, Pancreatic triacylglycerol lipase (Sus scrofa); assay: Inhibition of porcine pancreatic lipase preincubated for 30 mins at 25 degreeC; in short: as §2

O=c1oc(OCCOCc2ccccc2)nn1-c1cccc(Oc2ccccc2)c1
T1/2 [1]: 101 s
T1/2 [2]: 31.2 s
XI50 [3]: 0.5 molar excess
inhibition [4]: 13.2%
XI50 [5]: 0.64 molar excess
XI50 [6]: > 400 molar excess
V0 (Rattus norvegicus [7]): 9.8 mg/mL/h
Activity (Rattus norvegicus [8]): -9.1%
inhibition [9]: 19.3%
T1/2 (Homo sapiens): 78.6 s
XI50 [10]: > 400 molar excess

CCCCCCCCCCC[C@@H](C[C@@H]1OC(=O)[C@H]1CCCCCC)OC(=O)[C@@H](CC(C)C)NC=O
T1/2 [1]: 35.4 s
T1/2 [2]: 24 s
XI50 [3]: 5.6 molar excess
inhibition [4]: 93.1%
XI50 [5]: 0.53 molar excess
XI50 [6]: 11.1 molar excess
V0 (Rattus norvegicus [7]): 4.4 mg/mL/h
Activity (Rattus norvegicus [8]): -37.4%
inhibition [9]: 91.5%
T1/2 (Homo sapiens): 31.2 s
XI50 [10]: 1.35 molar excess
